Records with an inconclusive call do not appear. Active and inactive are the calls of the source.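 The calls were made as follows, unless noted: active = viability at or below 27.92% in each of two runs, the all-compound median minus 4 SD; inconclusive = no clear call, values can overlap the other calls; inactive = the rest.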
How the values were obtained:
[1] = S. cerevisiae growth inhibition in permissive medium (OD615), pilot counter-assay for S. cerevisiae lifespan shortening project, permissive growth control (AID 705;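 active = growth inhibition above 25% in both replicates, a cutoff set 3 SD above the mean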); conditions: OD615, 24 h, at 10 µM, active compounds read high
How it was run: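 assay system = Saccharomyces cerevisiae strain carrying genetically modified DeaD replicative-lifespan system | technique = absorbance (optical density) at 615 nm | buffer or medium = permissive raffinose/galactose medium | timing = cells pre-grown 4 h, then 24 h compound exposure, 30 °C humidified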

[2] = S. cerevisiae growth inhibition in restrictive medium, OD615, pilot screen, restrictive growth control, yeast lifespan reduction project (AID 706;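 active = growth inhibition above a set limit, 3 SD over mean compound inhibition, in both replicates, cut at about 43% in these data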;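 also: modified DeaD lifespan yeast strain shifted to restrictive glucose medium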); conditions: OD615, 48 h, at 10 µM, active compounds read high
How it was run: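 System: modified S. cerevisiae. Buffer or medium: CSMM-D glucose medium. Incubation: 4 h pre-growth plus 48 h compound exposure, 30 °C. Detection: absorbance (optical density) measured at 615 nm.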

[3] = doxorubicin toxicity protection in MRP-1 cells – H69AR cells, CellTiter-Glo, duplicate, MRP-1 activator project, pilot screen (AID 807;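 active = viability increase at or above a cutoff of the median across tested compounds plus 3 SD, cut at about 8.5% in these data, passing the limit was not always enough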;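 also: compound pretreatment 18-22 h then 72 h combined with doxorubicin; 0% = doxorubicin alone and 100% = vehicle without doxorubicin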); conditions: H69AR viability with doxorubicin, CellTiter-Glo luminescence; at 10 µM; active compounds read high
[4] = viability of HCT116 without oncogenic beta-catenin – human colon tumor cells, pilot screen (AID 823;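 active = cell viability at or below a set limit in both duplicate runs, the limit being the all-compound median minus 4 SD, cut at about 23% in these data, passing the limit was not always enough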;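 also: 0% = wells killed by 20 µM Hyamine and 100% = untreated DMSO cell wells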); conditions: HCT116 beta-catenin knockout viability, CellTiter-Glo, 60 h; at 10 µM; active compounds read low
[5] = viability of PTEN-null HCT116 cells – cell-based, HCT116 clonal line, CellTiter-Glo, pilot screen (AID 824); conditions: HCT116 PTEN-deleted viability, 60 h, at 10 µM, active compounds read low;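 also: 0% = 20 µM Hyamine control and 100% = vehicle cell control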
[6] = RAM pathway blockade in budding yeast – dse1pr::URA3 reporter, 5-FOA selection, pilot screen (AID 869;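 active = inhibition over a set limit, the all-compound mean plus 3 SD, in both replicate runs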;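 also: 0% = DMSO wells with no growth and 100% = 10 µM 1-NA-PP1 with full growth; RAM network block rescues cells from 5-FOA so hits raise OD615 growth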); conditions: S. cerevisiae dse1pr::URA3 5-FOA growth, OD615, 2 d; at 10 µM; active compounds read high; strain carries analog-sensitive mutant Cbk1 kinase
[7] = RAM signaling pathway blockade in yeast – S. cerevisiae, Pdr1DBD-CYC8 efflux-inhibited sensitized strain, primary screen (AID 1298;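 active = RAM network inhibition above 8.4% in each of two replicates, 3 SD over the compound average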;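 also: 0% = DMSO untreated cells without growth and 100% = 10 µM 1-NA-PP1 full growth; higher means more yeast growth rescued from 5-FOA killing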); conditions: S. cerevisiae cbk1-as DSE1-URA3 strain, 5-FOA growth OD615, 2 d; at 50 µM; active compounds read high

CCN1CCN(CCNC(=O)CS(=O)(=O)Cc2nc(-c3ccc(C)cc3)oc2C)CC1
inactive: growth inhibition [1] -13.7% | growth inhibition [2] -28.7% | viability increase [3] 0.44% | viability [4] 87.2% | viability [5] 93.7% | inhibition [6] 0.22% | RAM network inhibition [7] 3.16%

Cc1ccccc1NC(=O)NCCN1C(=O)C2C3C=CC(C3)C2C1=O (centres undefined)
inactive: growth inhibition [1] -7.87% | growth inhibition [2] 1.59% | viability increase [3] -2.01% | viability [4] 103% | viability [5] 102% | inhibition [6] 0.745% | RAM network inhibition [7] 1.46%

Cc1cc2oc3c(c(=O)c2cc1C)C(c1ccc(F)cc1)N(CCCN1CCOCC1)C3=O (centres undefined)
inactive: growth inhibition [1] 4.43% | growth inhibition [2] -11.3% | viability increase [3] -2.77% | viability [4] 98.5% | viability [5] 96% | inhibition [6] 1.74% | RAM network inhibition [7] 1.83%

CC1CCN(C(=O)CN2C(=O)C(=O)c3ccccc32)CC1
inactive: growth inhibition [1] 3.92% | growth inhibition [2] -0.215% | viability increase [3] -5.16% | viability [4] 100% | viability [5] 97.1% | inhibition [6] 1.33% | RAM network inhibition [7] 3.27%

CC1Cn2c(COc3ccccc3)nnc2S1 (centres undefined)
inactive: growth inhibition [1] -8.31% | growth inhibition [2] 6.73% | viability increase [3] -0.25% | viability [4] 102% | viability [5] 94.1% | inhibition [6] 0.645% | RAM network inhibition [7] 4%

CCOC(=O)C1=C(C)NC(=O)NC1c1c(O)ccc2ccccc12 (centres undefined)
inactive: growth inhibition [1] -11.6% | growth inhibition [2] -12.7% | viability increase [3] -3.39% | viability [4] 97.6% | viability [5] 95.4% | inhibition [6] 0.77% | RAM network inhibition [7] 2.29%

CC1CCC(NC(=O)Cn2cc3c(n2)CCCC3)CC1 (centres undefined)
inactive: growth inhibition [1] -4.87% | growth inhibition [2] -6.18% | viability increase [3] 1.57% | viability [4] 110% | viability [5] 103% | inhibition [6] -0.485% | RAM network inhibition [7] 0.23%

COc1cccc(-c2cc(C(=O)N3CCN(c4ncccn4)CC3)c3ccccc3n2)c1
inactive: growth inhibition [1] 0.09% | growth inhibition [2] -2.04% | viability increase [3] -6.25% | viability [4] 62% | viability [5] 64% | inhibition [6] 1.14% | RAM network inhibition [7] -0.21%

CCCCCn1c(=N)n(CC(O)COc2ccccc2OC)c2ccccc21 (centres undefined)
active: viability [4] 15.6% | viability [5] 21.9%
inactive: growth inhibition [1] -4.93% | growth inhibition [2] 4.88% | viability increase [3] -7.9% | inhibition [6] -0.235% | RAM network inhibition [7] 0.4%

O/N=C1/CCCSc2ccccc21
inactive: growth inhibition [1] -7.19% | growth inhibition [2] -16.8% | viability increase [3] -1.24% | viability [4] 96.6% | viability [5] 97.9% | inhibition [6] 0.95% | RAM network inhibition [7] 2.18%

Cc1[nH]c2ccccc2c1Cc1nnc(SCC(N)=O)o1
inactive: growth inhibition [1] 5.65% | growth inhibition [2] -5.42% | viability increase [3] -0.41% | viability [4] 100% | viability [5] 102% | inhibition [6] 1.88% | RAM network inhibition [7] 1.36%

O=C(C1CCCN(S(=O)(=O)c2cccc3cccnc23)C1)N1CCc2ccccc21 (centres undefined)
inactive: growth inhibition [1] -2.7% | growth inhibition [2] -3.75% | viability increase [3] -5.63% | viability [4] 68.7% | viability [5] 66.7% | inhibition [6] 1.5% | RAM network inhibition [7] 3.58%

Reference: PubChem BioAssay
